Assay results: ChEMBL document CHEMBL4411269, “Required Immunoproteasome Subunit Inhibition Profile for Anti-Inflammatory Efficacy and Clinical Candidate KZR-616 ((2 S,3 R)- N-(( S)-3-(Cyclopent-1-en-1-yl)-1-(( R)-2-methyloxiran-2-yl)-1-oxopropan-2-yl)-3-hydroxy-3-(4-methoxyphenyl)-2-(( S)-2-(2-morpholinoacetamido)propanamido)propenamide)” (J Med Chem, 2018)
The source made the active and inactive calls. The calls are words filed in the database; no cut-off is given here.

Tests used:
PBMC [1] = experiment: Antiinflammatory activity in human PBMC assessed as reduction in LPS-stimulated IL-6 expression at 500 nM preincubated for 1 hr followed by LPS stimulation measured after 24 hrs by ELISA; assay type: functional, cell-based
How it was run: (§1)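 Cryopreserved healthy-donor PBMC in RPMI 1640 with 5% heat-inactivated FBS, 250 000 cells/well. Compound (0.1% DMSO final) for 1 h at 37 °C, 5% CO2, then 4 washes with medium. Stimulated with 1 μg/mL LPS for 24 h; supernatant TNFα, IL-6 and IL-12/23p40 by electrochemiluminescent immunoassay. Mean level relative to DMSO controls, n = 6.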

[2] = Toxicity in Balb/c mouse assessed as effect on cage-side observations at 5 mg/kg, iv followed by dosing repeat on day 6, 8, 11, 13 and 15 and measured until day 18; assay type: organism-based; details: in vivo
PBMC [3] = experiment: Antiinflammatory activity in human PBMC assessed as reduction in anti-CD3/CD28 antibody-stimulated IFN-gamma expression at 500 nM preincubated for 1 hr followed by anti-CD3/CD28 antibody stimulation measured after 24 hrs by ELISA; assay type: functional, cell-based
How it was run: (§2)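 Healthy-donor PBMC, thawed from cryopreservation, 250 000 cells/well in RPMI 1640/5% FBS. Pretreated 1 h at 37 °C with compound alone or combined (0.1% DMSO final), washed 4 times, then stimulated 24 h with anti-CD3 and anti-CD28 antibodies. TNFα and IFNγ in supernatants by electrochemiluminescent ELISA; expressed relative to DMSO-treated controls (n = 6).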

[4] = Clearance in Balb/c mouse at 2 mg/kg, iv; assay type: ADME, organism-based; details: in vivo
How it was run: (§3)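 Female BALB/c mice aged 7−8 weeks, given 2 mg/kg iv in 25% PEG300/WFI. Cardiac blood taken at 2, 5, 10, 20, 30, 60 and 120 min postdose into sodium heparin and processed to plasma (n = 3/time point). Proteins precipitated with acetonitrile; drug measured by LC−MS/MS. Noncompartmental analysis of mean concentrations at nominal times and target doses.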

PBMC [5] = experiment: Antiinflammatory activity in human PBMC assessed as reduction in LPS-stimulated p40 subunit of […] expression at 500 nM preincubated for 1 hr followed by LPS stimulation measured after 24 hrs by ELISA; assay type: functional, cell-based; how it was run: as §1
Mus musculus [6] = experiment: In vivo inhibition of LMP2 in Balb/c mouse splenocytes at 5 mg/kg, iv followed by dosing repeat on day 6, 8, 11, 13 and 15 and measured on 1 hr post last dose; assay type: functional, organism-based
How it was run: (§4)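 BALB/c mice dosed iv bolus in 10% sulfobutyl ether−β-cyclodextrin/10 mM sodium citrate pH 3.5; tissues taken 1 h after administration. Splenocytes strained and red cells lysed; kidney frozen, then bead-homogenized. Hypotonic lysate (20 mM Tris pH 8, 5 mM EDTA) at 1 mg/mL (spleen) or 5 mg/mL (kidney) run in the ProCISE active-site ELISA. Background-subtracted, protein-normalized activity relative to vehicle animals; n = 3.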

PBMC [7] = experiment: Antiinflammatory activity in human PBMC assessed as reduction in LPS-stimulated TNF-alpha expression at 500 nM preincubated for 1 hr followed by LPS stimulation measured after 24 hrs by ELISA; assay type: functional, cell-based; how it was run: as §1
Mus musculus [8] = experiment: In vivo inhibition of proteosome beta 5 in Balb/c mouse kidney at 5 mg/kg, iv followed by dosing repeat on day 6, 8, 11, 13 and 15 and measured on 1 hr post last dose; assay type: functional, organism-based; how it was run: as §4
[9] = Toxicity in Balb/c mouse assessed as change in body weight at 5 mg/kg, iv followed by dosing repeat on day 6, 8, 11, 13 and 15 and measured until day 18; assay type: organism-based; details: in vivo
[10] = target: T1, Proteasome subunit beta type-10 (Homo sapiens) (UniProt P40306); experiment: Inhibition of MECL1 in human PBMC at 500 nM by ELISA
T1 sequence (whole entry): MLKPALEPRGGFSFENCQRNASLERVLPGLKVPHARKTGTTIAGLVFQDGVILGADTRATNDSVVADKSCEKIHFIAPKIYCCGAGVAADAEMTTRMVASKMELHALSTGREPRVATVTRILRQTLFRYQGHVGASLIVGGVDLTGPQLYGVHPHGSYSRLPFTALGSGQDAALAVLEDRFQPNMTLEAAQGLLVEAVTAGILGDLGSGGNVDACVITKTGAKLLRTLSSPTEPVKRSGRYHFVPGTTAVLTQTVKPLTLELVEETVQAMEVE
How it was run: (§5)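 Cryopreserved healthy-donor human PBMC in RPMI 1640 with 5% heat-inactivated FBS, exposed to compound (0.1% DMSO final) for 1 h at 37 °C, 5% CO2, then washed. Subunit-specific active-site occupancy read by ProCISE: biotinylated active-site probe binding, denaturation, streptavidin capture, subunit-specific antibody and HRP chemiluminescence. Signal normalized to protein and expressed relative to DMSO controls.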

Mus musculus [11] = experiment: In vivo inhibition of LMP7 in Balb/c mouse splenocytes at 5 mg/kg, iv followed by dosing repeat on day 6, 8, 11, 13 and 15 and measured on 1 hr post last dose; assay type: functional, organism-based; how it was run: as §4
Mus musculus [12] = experiment: In vivo inhibition of MECL-1 in Balb/c mouse splenocytes at 5 mg/kg, iv followed by dosing repeat on day 6, 8, 11, 13 and 15 and measured on 1 hr post last dose; assay type: functional, organism-based; how it was run: as §4
PBMC [13] = experiment: Cytotoxicity in human PBMC assessed as reduction in cell viability at 500 nM relative to control; assay type: cell-based; details: 0.5 µM
[14] = target: T2, Proteasome subunit beta type-8 (Homo sapiens) (UniProt P28062); experiment: Inhibition of LMP7 in human PBMC at 500 nM by ELISA; how it was run: as §5
T2 sequence (whole entry): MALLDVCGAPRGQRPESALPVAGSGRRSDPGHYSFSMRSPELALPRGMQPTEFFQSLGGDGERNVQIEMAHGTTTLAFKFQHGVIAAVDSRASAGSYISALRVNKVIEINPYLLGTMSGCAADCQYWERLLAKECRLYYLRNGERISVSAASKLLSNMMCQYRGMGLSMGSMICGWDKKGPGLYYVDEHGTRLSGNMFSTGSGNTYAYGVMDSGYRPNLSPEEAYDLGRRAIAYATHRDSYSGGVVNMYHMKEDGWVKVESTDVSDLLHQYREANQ

[15] = target: T3, Proteasome subunit beta type-9 (Homo sapiens) (UniProt P28065); details: 500 nM
T3 sequence (whole entry): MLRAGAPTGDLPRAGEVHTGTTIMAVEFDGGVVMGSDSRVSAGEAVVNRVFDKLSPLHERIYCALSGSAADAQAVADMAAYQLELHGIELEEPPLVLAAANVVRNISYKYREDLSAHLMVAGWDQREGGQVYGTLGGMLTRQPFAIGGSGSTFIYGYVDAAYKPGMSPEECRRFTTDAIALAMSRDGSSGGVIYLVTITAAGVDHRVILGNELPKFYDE

[16] = Half life in Balb/c mouse at 2 mg/kg, iv; assay type: ADME, organism-based; details: in vivo; how it was run: as §3
Mus musculus [17] = experiment: Antiarthritic activity in type 2 collagen antibody/LPS induced Balb/c mouse assessed as reduction in disease burden at 5 mg/kg, iv followed by dosing repeat on day 6, 8, 11, 13 and 15 and measured until day 18; assay type: functional, organism-based
How it was run: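 CAIA in 7−8 week old female BALB/c mice on breeder chow. Induced with 1.75 mg of a 5-antibody anti-type II collagen cocktail iv on day 0, then 25 μg LPS ip on day 3. Dosed as single iv boluses in 10% (w/v) sulfobutyl ether−β-cyclodextrin/10 mM sodium citrate (pH 3.5); vehicle-treated group included.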

PBMC [18] = experiment: Antiinflammatory activity in human PBMC assessed as reduction in anti-CD3/CD28 antibody-stimulated TNF-alpha expression at 500 nM preincubated for 1 hr followed by anti-CD3/CD28 antibody stimulation measured after 24 hrs by ELISA; assay type: functional, cell-based; how it was run: as §2

clearance [4]: > 73 mL/min/kg | inhibition [10]: Active | inhibition [14]: Active | inhibition [15]: Active | half-life [16]: < 7 min
SMILES: C[C@]1(C(=O)[C@H](Cc2ccccc2)NC(=O)[C@H](CO)NC(=O)c2cccc(=O)[nH]2)CO1
Activity (PBMC [1]): inactive | Activity [2]: Non-Toxic | Activity (PBMC [3]): inactive | Activity (PBMC [5]): inactive | inhibition (Mus musculus [6]): Active | Activity (PBMC [7]): inactive | inhibition (Mus musculus [8]): Active | Activity [9]: Non-Toxic | inhibition (Mus musculus [11]): Active | inhibition (Mus musculus [12]): Active | Activity (PBMC [13]): 30% | Activity (Mus musculus [17]): inactive | Activity (PBMC [18]): inactive
